According to PubChem BioAssay:
Activity calls are given as the source filed them.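 Rule for the calls, unless noted: active = fluorescence slope higher than the sample average by over 3 SD (cut at about -0.22 in these data, passing the limit was not always enough); inactive = the rest.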

Experiments:
[1] = inhibitors of TNFa-induced NFkB p65 translocation, primary screen, imaging, HUVEC, MLSMR starter and 10KST1 sets (AID 438;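 active = inhibition above 20% together with a positive visual image hit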;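 note: compound added about 3h40 before a 20 min TNFalpha stimulation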;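 for inhibition: signal is the nuclear over cytoplasmic p65 intensity ratio per well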); conditions: HUVEC TNFa-induced p65 nuclear translocation; cell count: measured here: nuclei count (cytotoxicity indicator), at 2.08 µM; inhibition: at 2 µM, stronger effect = higher value, 0% TNFa-plus-vehicle, 100% no-TNFa wells
[2] = inhibitors of mutant huntingtin aggregation, primary screen, imaging, exon1htt(103Q)mCFP cells, high-content imaging (AID 483;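 active = visual image review flags a hit and inhibition of aggregation exceeds 20%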;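 note: compound exposure lasted 3 days before fixation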;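 for nuclei count: percent of the per-plate median nuclei count of sample wells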); conditions: exon1htt(103Q)mCFP cell line, aggregate imaging, at 2 µM; inhibition of aggregation: stronger effect = higher value; nuclei count: measured here: cell count, toxicity
[3] = inhibitors of E-selectin induction by TNFa, primary screen, imaging, HUVEC, immunofluorescence, MLSMR starter and 10KST1 sets (AID 487;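 active = visually confirmed hit in the image check and inhibition above 20%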;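 for inhibition: signal is fraction of cell area covered by stained E-selectin grains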;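 for nuclei count: 100% = median nuclei count of all wells on the same plate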); conditions: HUVEC TNFalpha-induced E-selectin immunofluorescence imaging, at 2 µM; inhibition: stronger effect = higher value; nuclei count: measured here: cell number, toxicity
[4] = target: Voltage-gated potassium channel subunit beta-2 (Rattus norvegicus) (UniProt P62483); test: KvBeta enzyme negative modulators, primary screen, biochemical, NADPH fluorescence (AID 622); conditions: recombinant KvBeta, 4-cyanobenzaldehyde reduction, at 10 µM, stronger effect = higher value;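 note: slope of raw intensity against log time taken from 70 to 1610 s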
Sequence of Voltage-gated potassium channel subunit beta-2 (Rattus norvegicus) (P62483 whole entry, looked up): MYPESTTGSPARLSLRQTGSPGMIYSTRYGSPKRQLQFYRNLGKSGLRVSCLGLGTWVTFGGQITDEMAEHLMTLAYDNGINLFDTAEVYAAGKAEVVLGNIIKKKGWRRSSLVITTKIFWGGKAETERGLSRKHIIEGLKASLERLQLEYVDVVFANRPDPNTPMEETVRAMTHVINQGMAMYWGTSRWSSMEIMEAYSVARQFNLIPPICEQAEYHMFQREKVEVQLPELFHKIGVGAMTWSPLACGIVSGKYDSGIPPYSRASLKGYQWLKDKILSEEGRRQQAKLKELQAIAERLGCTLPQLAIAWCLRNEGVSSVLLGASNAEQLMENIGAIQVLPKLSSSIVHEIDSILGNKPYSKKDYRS

[5] = target: Voltage-gated potassium channel subunit beta-2 (Rattus norvegicus) (UniProt P62483); test: KvBeta positive modulators, primary screen, biochemical, NADPH fluorescence (AID 623;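 active = NADPH fluorescence slope more negative than the mean of all samples by about 3 SD, 99.7% confidence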;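 note: fluorescence intensity change per second fitted from 20 to 320 s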); conditions: Recombinant KvBeta, NADPH fluorescence decrease slope, 10 min; at 10 µM; stronger effect = lower value
[6] = target: Muscarinic acetylcholine receptor M4 (Homo sapiens) (UniProt P08173); test: compounds altering M4/GIRK thallium flux, either direction, primary screen, M4 allosteric agonist project, cell-based, HEK293 M4/GIRK, BTC-AM (AID 625;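 active = fluorescence slope after compound addition differing from the mean of all tested samples at 99.7% confidence, mostly higher but some lower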;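 note: thallium influx through GIRK channels coupled to M4 in HEK293 cells with BTC-AM dye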); conditions: at 10 µM, actives lie on both sides
Sequence of Muscarinic acetylcholine receptor M4 (Homo sapiens) (P08173 whole entry, looked up): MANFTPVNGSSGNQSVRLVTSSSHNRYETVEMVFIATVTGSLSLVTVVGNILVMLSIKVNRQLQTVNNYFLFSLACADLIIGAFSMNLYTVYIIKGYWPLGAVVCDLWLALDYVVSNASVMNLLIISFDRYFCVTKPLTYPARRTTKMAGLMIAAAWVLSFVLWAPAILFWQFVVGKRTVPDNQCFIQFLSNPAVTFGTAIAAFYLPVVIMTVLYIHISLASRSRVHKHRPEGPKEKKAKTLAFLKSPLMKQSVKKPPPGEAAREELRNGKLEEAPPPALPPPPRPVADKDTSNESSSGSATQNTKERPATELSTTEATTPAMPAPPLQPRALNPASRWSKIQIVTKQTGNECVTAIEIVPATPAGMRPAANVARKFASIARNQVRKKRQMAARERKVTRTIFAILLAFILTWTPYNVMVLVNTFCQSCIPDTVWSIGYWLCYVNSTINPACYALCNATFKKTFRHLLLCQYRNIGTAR
In short: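 Material: HEK293 cells with M4 receptor and GIRK channels; Times: cells overnight at 37 °C, BTC-AM loading 1 h, reads 2 min total; Technique: kinetic BTC-AM fluorescence sampled at 1 Hz, 10 s pre-addition baseline; Read-out basis: slope over 15–24 s of trace normalized to starting intensity; Controls: carbachol positive, DMSO negative.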

[7] = inhibitors of Sendai virus-induced IRF3 signaling, primary screen, TLR/RLR signaling modifier project, cell-based, Sendai virus stimulus, luciferase, 10K MLSCN set (AID 602276;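 active = inhibition at or above 50% at 10 µM; inactive = inhibition below 50%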;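 note: firefly luciferase from ISG56 promoter only with Renilla not read in this screen; 0% = Sendai virus plus DMSO and 100% = medium plus DMSO without virus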); conditions: HEK293 RL24 IRF3 luciferase reporter, at 10 µM, stronger effect = higher value
[8] = inhibitors of poly I:C-induced TLR3 signaling, primary screen, cell-based, poly I:C stimulus, luciferase, 10K MLSCN set (AID 602277;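 active = inhibition of the reporter signal at or above 50%; inactive = inhibition below 50%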); conditions: HEK293-TLR3 RL24 IRF3 luciferase reporter, at 10 µM, stronger effect = higher value

Compound	cell count [1]	inhibition [1]	inhibition of aggregation [2]	nuclei count [2] [%]	inhibition [3]	nuclei count [3] [%]	fluorescence slope [4]	NADPH fluorescence slope [5]	fluorescence slope [6]	inhibition [7]	inhibition [8]
CCCCOc1ccc(-c2nnn(CC(=O)Nc3ncc(CC(=O)OCC)s3)n2)cc1	613	36.4% (active)	18.6% (inactive)	108	-79% (inactive)	79.4	-0.4 (inactive)	6.8e-06 (inactive)	0.00855 (inactive)	13.5% (inactive)	23.8% (inactive)
CCC(=O)N(Cc1cc2c(C)ccc(C)c2[nH]c1=O)C1CCCCC1	689	-5.6% (inactive)	1.1% (inactive)	93.2	-36.3% (inactive)	100	-0.474 (inactive)	-3.7e-05 (inactive)	0.00636 (inactive)	13.6% (inactive)	25.2% (inactive)
CCn1c2ccccc2c2cc(NC(=O)CSc3nnc(C4CC4)n3Cc3ccco3)ccc21	488	6.3% (inactive)	2.5% (inactive)	94.6	36.4% (inactive)	94.6	-0.461 (inactive)	2.1e-05 (inactive)	0.00526 (inactive)	12.7% (inactive)	17.6% (inactive)
CCNc1nc(OC)nc(Oc2ccc(=O)n(-c3ccccc3)n2)n1	769	6.8% (inactive)	8.6% (inactive)	106	-86.7% (inactive)	124	-0.261 (inactive)	-3e-05 (inactive)	0.00602 (inactive)	16.1% (inactive)	22% (inactive)
Cc1ccnc(NC(=O)CCC(=O)N(CC(=O)NC2CCCCC2)c2cccc(C)c2C)c1	426	4.4% (inactive)	-2.4% (inactive)	103	28.9% (inactive)	125	-0.626 (inactive)	3.3e-05 (inactive)	0.00484 (inactive)	13.1% (inactive)	18.7% (inactive)
CC(=O)CC(=O)Nc1ccccc1NC(C)=O	470	6.5% (inactive)	-2.9% (inactive)	108	-17.4% (inactive)	110	-0.579 (inactive)	-2.4e-05 (inactive)	0.00558 (inactive)	14.2% (inactive)	15% (inactive)
O=C(CN1C(=O)C2CC=C(Cl)CC2C1=O)Nc1ccc(C(=O)O)cc1 (centres undefined)	442	3.4% (inactive)	10.1% (inactive)	110	-205% (inactive)	122	-0.569 (inactive)	-7.9e-05 (inactive)	0.00409 (inactive)	19.2% (inactive)	20.6% (inactive)
Nc1nc(CN2CCN(Cc3ccc4c(c3)OCO4)CC2)nc(Nc2ccccc2)n1	652	6.8% (inactive)	-1.8% (inactive)	116	-9.3% (inactive)	115	-0.578 (inactive)	-4.8e-05 (inactive)	0.00565 (inactive)	10.9% (inactive)	22.6% (inactive)
CC1CCCC(C(=O)OCc2ccccc2)N1 (centres undefined)	551	-10.9% (inactive)	-31.2% (inactive)	113	-120% (inactive)	122	-0.389 (inactive)	3.2e-05 (inactive)	0.00626 (inactive)	13.2% (inactive)	20.1% (inactive)
CCS(=O)(=O)N1CCC(C(=O)NCc2cccs2)CC1	683	-5.9% (inactive)	12.4% (inactive)	77.5	-111% (inactive)	102	-0.549 (inactive)	-2e-05 (inactive)	0.00636 (inactive)	5.97% (inactive)	13.7% (inactive)
O=C(CSc1nnc(-c2cccnc2)o1)Nc1ccccn1	328	3.2% (inactive)	7.3% (inactive)	99.4	-60.6% (inactive)	131	-0.317 (inactive)	5.1e-06 (inactive)	0.0082 (inactive)	-56.5% (inactive)	-126% (inactive)
CCOC(=O)c1sc2nc3c(cc2c1N)COC(C)(C)C3	746	-5.9% (inactive)	0.2% (inactive)	105	8.8% (inactive)	105	-0.432 (inactive)	-5.4e-06 (inactive)	0.0043 (inactive)	-38.4% (inactive)	-104% (inactive)
Cc1onc(-c2c(Cl)cccc2Cl)c1C(=O)NCCN1CCOCC1	548	5.1% (inactive)	-1.4% (inactive)	98.9	-48.2% (inactive)	108	-0.471 (inactive)	3e-06 (inactive)	0.00527 (inactive)	21.3% (inactive)	16.3% (inactive)
CN(C(=O)c1ccno1)c1nnc(-c2cnccn2)s1	596	-10.8% (inactive)	10.8% (inactive)	97.4	-39.5% (inactive)	107	-0.309 (inactive)	-5.2e-05 (inactive)	0.00542 (inactive)	5.76% (inactive)	10.1% (inactive)
